In brackets after ≈: the same amount, converted by molar mass. Activity calls are given as the source filed them. The rule behind the calls is not given here.
What was measured:
Enterococcus faecium [1] = experiment: Antibacterial activity against vancomycin-resistant Enterococcus faecium HM-952 infected in C57BL/6 mouse assessed as log reduction in bacterial colony forming unit in feces at 20 mg/kg,po qd measured after 5 days of administration; assay type: functional; conditions: time 5 day
Outline: (§1)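 C57BL/6 mice given ampicillin in drinking water (0.5 g/L) for 7 days, then gavaged orally with 5.39 × 10^8 CFU/mL E. faecium HM-952. Colonization was allowed for 7 days. Randomized groups (n = 7) got 20 mg/kg by oral gavage once daily for 8 days. Vehicle was dimethylacetamide:20% propylene glycol:40% PEG 400:30% PBS. Fecal CFU was counted on days 0, 3, 5 and 7, and ileal and cecal CFU at day 9 after euthanasia. Comparison was against vehicle.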

Enterococcus faecium [2] = experiment: Antibacterial activity against vancomycin-resistant Enterococcus faecium HM-952 infected in C57BL/6 mouse assessed as reduction in bacterial burden in feces at 20 mg/kg,po qd measured after 3 days of administration; assay type: functional; outline: as §1
Enterococcus faecium [3] = experiment: Antibacterial activity against vancomycin-resistant Enterococcus faecium HM-952 infected in C57BL/6 mouse assessed as log reduction in bacterial colony forming unit in feces at 20 mg/kg,po qd measured after 7 days of administration; assay type: functional; conditions: time 7 day; outline: as §1
Enterococcus faecium [4] = experiment: Antibacterial activity against vancomycin-resistant Enterococcus faecium HM-952 infected in C57BL/6 mouse assessed as reduction in bacterial burden in feces at 20 mg/kg,po qd measured after 5 days of administration; assay type: functional; design: scale not given: the % may be the effect or the level left; outline: as §1
Enterococcus faecium [5] = experiment: Antibacterial activity against Enterococcus faecium HM-952 assessed as inhibition of bacterial growth incubated for 18 to 20 hrs by broth microdilution assay; assay type: functional; conditions: time 18-20 hrs
Enterococcus faecium [6] = experiment: Antibacterial activity against vancomycin-resistant Enterococcus faecium HM-952 infected in C57BL/6 mouse assessed as reduction in bacterial burden in feces at 20 mg/kg,po qd measured after 7 days of administration; assay type: functional; design: scale not given: the % may be the effect or the level left; conditions: time 7 day; outline: as §1
[7] = Distribution coefficient between 1-Octanol and PBS buffer, logD of the compound at pH 7.4 incubated for 140 mins by HPLC anlaysis; assay type: physicochemical; conditions: 1-octanol/PBS buffer
Enterococcus faecium [8] = experiment: Antibacterial activity against vancomycin-resistant Enterococcus faecium HM-952 infected in C57BL/6 mouse assessed as reduction in bacterial burden in cecum at 20 mg/kg,po qd measured after 9 days of administration; assay type: functional; design: scale not given: the % may be the effect or the level left; conditions: time 9 day; outline: as §1
[9] = Distribution coefficient between 1-Octanol and PBS buffer, logD of the compound at pH 6.5 incubated for 140 mins by HPLC anlaysis; assay type: physicochemical; conditions: 1-octanol/PBS buffer
Enterococcus faecium [10] = experiment: Antibacterial activity against vancomycin-resistant Enterococcus faecium HM-952 infected in C57BL/6 mouse assessed as log reduction in bacterial colony forming unit in feces at 20 mg/kg,po qd measured after 3 days of administration; assay type: functional; conditions: time 3 day; outline: as §1
Enterococcus faecium [11] = experiment: Antibacterial activity against vancomycin-resistant Enterococcus faecium HM-952 infected in C57BL/6 mouse assessed as log reduction in bacterial colony forming unit in cecum at 20 mg/kg,po qd measured after 9 days of administration; assay type: functional; conditions: time 9 day; outline: as §1
Enterococcus faecium [12] = experiment: Antibacterial activity against vancomycin-resistant Enterococcus faecium HM-952 infected in C57BL/6 mouse assessed as log reduction in bacterial colony forming unit in ileum at 20 mg/kg,po qd measured after 9 days of administration; assay type: functional; conditions: time 9 day; outline: as §1
[13] = Aqueous solubility of the compound in PBS buffer at pH 7.4 by HPLC analysis; assay type: physicochemical
Outline: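 Solubility is measured in phosphate-buffered saline at pH 7.4 and quantified against a calibration curve whose highest point is 200 μM, so the upper reportable value is >200 μM.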

Enterococcus faecium [14] = experiment: Antibacterial activity against vancomycin-resistant Enterococcus faecium HM-952 infected in C57BL/6 mouse assessed as reduction in bacterial burden in ileum at 20 mg/kg,po qd measured after 9 days of administration; assay type: functional; design: scale not given: the % may be the effect or the level left; conditions: time 9 day; outline: as §1
[15] = Efflux ratio of apparent permeability across basolateral to apical over apical to basolateral side in human Caco2 cells; assay type: ADME, cell-based; conditions: Caco-2
Outline: (§2)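 Caco-2 monolayer transport measured in both directions, apical→basolateral and basolateral→apical, and reported as apparent permeability (×10–6 cm/s). Efflux ratio is calculated as Papp B→A divided by Papp A→B.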

[16] = Permeability across apical to basolateral side in human Caco-2 cells assessed as drug recovery; assay type: ADME, cell-based; conditions: read-out: Drug recovery
[17] = Apparent permeability across basolateral to apical side in human Caco2 cells; assay type: ADME, cell-based; conditions: Caco-2; outline: as §2
[18] = Apparent permeability across apical to basolateral side in human Caco2 cells; assay type: ADME, cell-based; conditions: Caco-2; outline: as §2

| SMILES | Activity (Enterococcus faecium [1]) [log10CFU] | Activity (Enterococcus faecium [2]; time 3.0 day) | Activity (Enterococcus faecium [3]) [log10CFU] | Activity (Enterococcus faecium [4]; time 5 day) [%] | MIC (Enterococcus faecium [5]) [µg/mL] | Activity (Enterococcus faecium [6]) [%] | logD at 2.333 h [7] | Activity (Enterococcus faecium [8]) [%] | logD at 2.333 h [9] | Activity (Enterococcus faecium [2]; time 3 day) [%] | Activity (Enterococcus faecium [10]) [log10CFU] | Activity (Enterococcus faecium [11]) [log10CFU] | Activity (Enterococcus faecium [12]) [log10CFU] | solubility [13] [µM] | Activity (Enterococcus faecium [14]) [%] | Activity (Enterococcus faecium [4]; time 5.0 day) | efflux ratio [15] | recovery [16] [%] | Papp B→A [17] [×10⁻⁶ cm/s] | Papp A→B [18] [×10⁻⁶ cm/s] |
| --- | --- | --- | --- | --- | --- | --- | --- | --- | --- | --- | --- | --- | --- | --- | --- | --- | --- | --- | --- | --- |
| CC(=O)NC[C@H]1CN(c2ccc(N3CCOCC3)c(F)c2)C(=O)O1 [LINEZOLID] | 0.87 | Active | 1.07 | 86.5 | 1 (≈ 2.96 µM) | 91.5 | – | – | – | – | – | – | – | – | – | – | – | – | – | – |
| NS(=O)(=O)c1nnc(NC(=O)CN2CCOCC2)s1 | 1.13 | – | 2.16 | 92.6 | 1 (≈ 3.25 µM) | 99.3 | -1.38 | 98.8 | -0.97 | 90 | 1 | 1.92 | 1.62 | 127 (≈ 39 µg/mL) | 97.6 | – | – | – | – | – |
| CC(=O)Nc1nnc(S(N)(=O)=O)s1 [ACETAZOLAMIDE] | – | – | 2.16 | – | 1 (≈ 4.5 µM) | 99.3 | – | 99.7 | – | 90 | 1 | 2.59 | 2.59 | – | 99.7 | Active | – | – | – | – |
| NS(=O)(=O)c1nnc(NC(=O)CCC2CCCCC2)s1 | 1.13 | – | 2.16 | 92.6 | 0.03 (≈ 0.0942 µM) | 99.3 | 2.26 | 97.3 | 2.47 | 90 | 1 | 1.57 | 1.13 | 33 (≈ 10.5 µg/mL) | 94.1 | – | 2.17 | 35 | – | – |
| CC(C)(C)CC(=O)Nc1nnc(S(N)(=O)=O)s1 | 1.13 | – | 2.16 | 92.6 | 0.03 (≈ 0.108 µM) | 99.3 | 1.36 | 99.6 | 1.55 | 90 | 1 | 2.36 | 1.98 | > 200 | 98.9 | – | 2.22 | 80 | 8.2 | 3.7 |

Reference: ChEMBL document CHEMBL5252663, “Evaluation of 1,3,4-Thiadiazole Carbonic Anhydrase Inhibitors for Gut Decolonization of Vancomycin-Resistant Enterococci” (ACS Med Chem Lett, 2023)
